The values that follow come from ChEMBL document CHEMBL1151761, “Radiohalogenated prostate-specific membrane antigen (PSMA)-based ureas as imaging agents for prostate cancer” (J Med Chem, 2008).

As a reminder, the Kp is tissue or fluid exposure divided by exposure in the circulation.

Type in all cases: ADME, organism-based
Data set [1] in a line: Ratio of drug level in tumor to spleen of human PSMA expressing PC3 PIP and PSMA deficient human PC3 flu cells xenografted SCID mouse at 2 uCi, iv after 5 hrs. Particulars: in vivo. In short, it runs like this: (§1)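 Male SCID mice carried subcutaneous xenografts: PSMA+ PC-3 PIP behind the left shoulder and PSMA− PC-3 flu behind the right, 1–5 × 10^6 cells in HBSS. Mice were used at 3–5 mm tumor diameter. 2 μCi was given by tail vein, and 4 mice per time point were killed by cervical dislocation. %ID/g came from a standard dilution of the dose, decay-corrected. Ratio is PIP tumor %ID/g to organ %ID/g.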
(In general: In xenograft studies the graft and the host belong to different species.)

The subject of a further data set is Blood. The data set can be described thus: Biodistribution in blood of PSMA expressing human PC3 PIP and PSMA deficient human PC3 flu cells xenografted SCID mouse at 2 uCi, iv after 60 mins. As to conditions: in vivo, 1 h.
The nature of data set [2]: Ratio of drug level in tumor to heart of human PSMA expressing PC3 PIP and PSMA deficient human PC3 flu cells xenografted SCID mouse at 2 uCi, iv after 2 hrs. Particulars: in vivo. In short, it runs like this:
(§2)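 Male SCID mice carried subcutaneous PSMA+ PC-3 PIP (left shoulder) and PC-3 flu (right shoulder) xenografts, 1-5 × 10^6 cells in HBSS, and were used at 3-5 mm tumor diameter. Tail-vein injection of 2 µCi radioligand; four mice per time point, killed by cervical dislocation. %ID/g from a standard dilution of the dose, decay-corrected, mean ± SD; PIP tumor:organ ratios.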

Data set [3] can be described thus: Ratio of drug level in PC3 PIP tumor to PC3 flu tumor of human PSMA expressing PC3 PIP and PSMA deficient human PC3 flu cells xenografted SCID mouse at 2 uCi, iv after 60 mins. Particulars: in vivo, 1 h. A digest of the protocol:
as §2

Data set [4] is described as follows: Ratio of drug level in tumor to small intestine of human PSMA expressing PC3 PIP and PSMA deficient human PC3 flu cells xenografted SCID mouse at 2 uCi, iv after 2 hrs. Particulars: in vivo. A digest of the protocol: as §1
Data set [5] can be described thus: Biodistribution in PC3 PIP tumor of PSMA expressing human PC3 PIP and PSMA deficient human PC3 flu cells xenografted SCID mouse at 2 uCi, iv after 2 hrs. Particulars: in vivo.
The subject of a further data set is Urinary bladder. The data set can be described thus: Biodistribution in bladder of PSMA expressing human PC3 PIP and PSMA deficient human PC3 flu cells xenografted SCID mouse at 2 uCi, iv after 30 mins. As to conditions: in vivo, 0.5 h.
A short description of data set [6]: Ratio of drug level in tumor to kidney of human PSMA expressing PC3 PIP and PSMA deficient human PC3 flu cells xenografted SCID mouse at 2 uCi, iv after 2 hrs. As to conditions: in vivo. In short, it runs like this:
as §2

Data set [7] in a line: Ratio of drug level in tumor to blood of human PSMA expressing PC3 PIP and PSMA deficient human PC3 flu cells xenografted SCID mouse at 2 uCi, iv after 5 hrs. In short, it runs like this:
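Male SCID mice carried subcutaneous xenografts of PSMA+ PC-3 PIP cells behind the left shoulder and PSMA− PC-3 flu cells behind the right (1–5 × 10^6 cells in HBSS), used at a tumour diameter of 3–5 mm. Each mouse received 2 μCi of radioiodinated tracer via the tail vein. Tissues were harvested at each time point for %ID/g against a standard dilution of the dose, decay-corrected. Ratios are PIP tumour:organ.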

The nature of data set [8]: Ratio of drug level in tumor to kidney of human PSMA expressing PC3 PIP and PSMA deficient human PC3 flu cells xenografted SCID mouse at 2 uCi, iv after 5 hrs. Particulars: in vivo. In short, it runs like this: as §2
In the next data set the test system is Lung. The data set can be described thus: Biodistribution in lung of PSMA expressing human PC3 PIP and PSMA deficient human PC3 flu cells xenografted SCID mouse at 2 uCi, iv after 5 hrs. As to conditions: in vivo.
The nature of data set [9]: Ratio of drug level in tumor to small intestine of human PSMA expressing PC3 PIP and PSMA deficient human PC3 flu cells xenografted SCID mouse at 2 uCi, iv after 5 hrs. As to conditions: in vivo. A digest of the protocol:
as §1

Data set [10] in a line: Ratio of drug level in tumor to bladder of human PSMA expressing PC3 PIP and PSMA deficient human PC3 flu cells xenografted SCID mouse at 2 uCi, iv after 60 mins. As to conditions: in vivo, 1 h. In short, it runs like this:
as §2

Data set [11] is described as follows: Ratio of drug level in tumor to large intestine of human PSMA expressing PC3 PIP and PSMA deficient human PC3 flu cells xenografted SCID mouse at 2 uCi, iv after 60 mins. Particulars: in vivo, 1 h. A digest of the protocol: as §2
A further data set relates to Pancreas. The data set can be described thus: Biodistribution in pancreas of PSMA expressing human PC3 PIP and PSMA deficient human PC3 flu cells xenografted SCID mouse at 2 uCi, iv after 60 mins. As to conditions: in vivo, 1 h.
Data set [12] is described as follows: Ratio of drug level in tumor to kidney of human PSMA expressing PC3 PIP and PSMA deficient human PC3 flu cells xenografted SCID mouse at 2 uCi, iv after 60 mins. Particulars: in vivo, 1 h. A digest of the protocol:
as §2

For data set [13], the system named is Muscle tissue. The data set can be described thus: Biodistribution in muscle of PSMA expressing human PC3 PIP and PSMA deficient human PC3 flu cells xenografted SCID mouse at 2 uCi, iv after 5 hrs. As to conditions: in vivo.
The test system of data set [14] is Muscle tissue. The data set can be described thus: Biodistribution in muscle of PSMA expressing human PC3 PIP and PSMA deficient human PC3 flu cells xenografted SCID mouse at 2 uCi, iv after 30 mins. Particulars: in vivo, 0.5 h.
A short description of data set [15]: Ratio of drug level in tumor to lung of human PSMA expressing PC3 PIP and PSMA deficient human PC3 flu cells xenografted SCID mouse at 2 uCi, iv after 5 hrs. Particulars: in vivo. A digest of the protocol:
as §2

A further data set has as its system Spleen. The data set can be described thus: Biodistribution in spleen of PSMA expressing human PC3 PIP and PSMA deficient human PC3 flu cells xenografted SCID mouse at 2 uCi, iv after 5 hrs. As to conditions: in vivo.
Another data set concerns Stomach. The data set can be described thus: Biodistribution in stomach of PSMA expressing human PC3 PIP and PSMA deficient human PC3 flu cells xenografted SCID mouse at 2 uCi, iv after 2 hrs. Particulars: in vivo.

Turning to `O=C(O)CC[C@H](NC(=O)N[C@@H](CCCCNC(=O)c1ccc([18F])cc1)C(=O)O)C(=O)O`, the Ratio was found to be 3.5 in data set [1]; 25 in [2]; 21 in data set [3]; 12 in data set [4]; 0.1 in data set [6]; 0.3 in [8]. In addition, the Ratio stood at 35 in data set [9]; 0.4 in data set [10]; 13 in data set [11]; 0.1 in data set [12]; 35 in [15]. In addition, the Drug uptake was 0.7 % ID/g in the data set on Blood; 3.7 % ID/g in [5]; 6.8 % ID/g in the data set on Urinary bladder; 0.1 % ID/g in the data set on Lung; 0.3 % ID/g in the data set on Pancreas; 0.1 % ID/g in the data set with Muscle tissue [13]. For the same compound, the Drug uptake with Muscle tissue [14] came to 2.4 % ID/g; with Spleen it was 1 % ID/g; in the data set with Stomach it was 0.3 % ID/g. The Kp at 5 h in data set [7] came out at 117.
